In the library only some 2.2% were active in any assay of this set; here they are far more common.
SKN-1 block – suppressors of acrylamide-induced Pgst-4::GFP reporter in worms, primary screen, SKN-1 inhibitor project, whole organism, uHTS, GFP/RFP fluorescence ratio, strain VP596; C. elegans VP596 Pgst-4::GFP/RFP ratio, 24 h; inhibition, % at 21.8 µM; 360,000 compounds, 0.49% hits; AID 624304, 2012;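 active means interference check ratio from 0.5 to 1.5 plus GFP to RFP signal ratio inhibition reaching or exceeding a fixed threshold, cut at about 30% in these data, passing the limit was not always enough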
Tn7 DDE FP – inhibitors of Tn7 peptide binding to fibrin DD(E), primary screen, biochemical, fluorescence polarization, human fibrin, Tn7 probe. Fibrinogen beta chain (Homo sapiens), P02675. FP displacement of FITC-Tn7 peptide from fibrin DD(E); 0% = median of compound wells per plate. inhibition, % at 8.3 µM. 370,000 compounds, 0.13% hits. AID 720508, 2013;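 active means inhibition above the mean of compounds falling within the control limits plus 3 SD of them, cut at about 14% in these data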;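 further: 0% = plate median of compound wells and 100% = 10 µM Aha-Tn7 peptide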
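Also added: labelled Tn7 tracer, 0.1 µM; Assay system: human fibrin DD(E) protein; Amount: 2 µM fibrin DD(E); Schedule: 10 min compound pre-incubation, 3 h probe incubation at room temperature; Repeats: one replicate per compound; Read-out basis: percent inhibition; Measured by: fluorescence polarization of the labelled Tn7 tracer.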
Neddyl block – inhibitors of cullin neddylation, primary screen, biochemical, TR-FRET, uHTS, NAE and Ubc12. NEDD8-conjugating enzyme Ubc12 (Homo sapiens) + NEDD8-activating enzyme E1 regulatory …. calls only at 25 µM. 360,000 compounds, 0.58% hits. AID 651699, 2012; in the data active means inhibition above about 36%
proKLK7 act – proKLK7 zymogen activators, primary screen, biochemical, fluorescence intensity; purified proKLK7, EDANS-DABCYL substrate fluorescence; 100% is mature enzyme control, 0% vehicle; activation, % at 7 µM; 370,000 compounds, 0.9% hits;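 active means activation above the mean of all tested compounds plus 3 SD, computed per campaign excluding outliers beyond control limits, cut at about 13% in these data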
Target sequence (P49862 whole entry, looked up): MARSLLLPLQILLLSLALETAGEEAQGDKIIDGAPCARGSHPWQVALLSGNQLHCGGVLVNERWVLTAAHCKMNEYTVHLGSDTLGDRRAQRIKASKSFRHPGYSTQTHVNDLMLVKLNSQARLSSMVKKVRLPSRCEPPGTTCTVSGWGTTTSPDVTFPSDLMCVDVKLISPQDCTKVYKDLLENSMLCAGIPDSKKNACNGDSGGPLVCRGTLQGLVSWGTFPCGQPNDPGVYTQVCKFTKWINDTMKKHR
MT1-MMP act inh – blockers of MT1-MMP proenzyme processing, primary screen, HT1080 RFP-PRO-GFP cells, GFP/RFP fluorescence. GFP/RFP ratio fluorescence, overnight; percent of plate control window, DMSO zero. 360,000 compounds, 0.061% hits. GFP/RFP ratio change, % at 20 µM. Matrix metalloproteinase-14 (Homo sapiens), P50281;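 active means GFP/RFP ratio change of at least 30% with cell ATP level not reduced by more than half and red fluorescence within 50% of control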
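Material – HT1080 RFP-PRO-GFP cells · Control set – DMSO wells and RFP-L50D-GFP cells · Incubation – overnight cell settling, then overnight compound exposure, 37 °C, 5% CO2 · Compound dosing – single-point 20 µM compound, 1% DMSO · Read-out – GFP/RFP fluorescence ratio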
DDE Tn6 FP inh – inhibitors of Tn6 peptide binding to fibrin DD(E), primary screen, biochemical, fluorescence polarization, human fibrin, Tn6 probe; 370,000 compounds, 0.21% hits; Fibrinogen beta chain (Homo sapiens), P02675; AID 720509, 2013; inhibition, % at 8.3 µM; Fibrin DD(E) TRITC-Tn6 fluorescence polarization displacement;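 active means inhibition above a per-campaign cutoff: mean of compounds within control limits plus 3 SD, cut at about 15% in these data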;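 further: 0% = median of all compound wells on the plate and 100% = blocking peptide control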
KLK7 act conf – proKLK7 zymogen activators, confirmation, biochemical, fluorescence intensity, triplicate | AID 686949, 2013 | purified proKLK7, EDANS-DABCYL substrate fluorescence; scaled: vehicle 0, mature enzyme 100 | activation, % at 7 µM | 3,200 compounds, 68% hits | shares compounds with proKLK7 act;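 active means activation, as change over the incubation, above the mean of all tested compounds plus 3 SD, cut at about 13% in these data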
EDANS-DABCYL int – EDANS-DABCYL substrate optical interference, artefact control for kallikrein-7 zymogen activator project, biochemical, fluorescence intensity, high throughput | shares compounds with proKLK7 act | no enzyme, 4 h; solvent 0%, active enzyme control 100% | activation, % at 7 µM | 3,200 compounds, 80% hits | AID 686952, 2013;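 active means activation above the all-compound mean plus 3 SD, ignoring values outside control-based bounds, cut at about 4.8% in these data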;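 further: value is the 4 h activation minus the activation read at time zero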
K7 EDANS ctr – EDANS fluorescence interference in dose response, no enzyme; AID 720493; EC50, µM; shares compounds with proKLK7 act; 250 compounds, 20% hits; EDANS-DABCYL peptide fluorescence interference;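 active means compounds that raise the fluorescence signal in this interference counterscreen, with EC50 at or below 10 µM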;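 further: intact quenched peptide substrate alone read at 355 nm excitation and 520 nm emission; signal is fluorescence gain from T0 to T4 after four hours at room temperature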
* = called active by the depositor; i = inactive; · = no result shown.

SMILES | SKN-1 block | Tn7 DDE FP | Neddyl block | proKLK7 act | MT1-MMP act inh | DDE Tn6 FP inh | KLK7 act conf | EDANS-DABCYL int | others
Cc1ccc(CNC(=O)COC(=O)COc2ccc(C#N)cc2)cc1 | -2 | -6 | i | 1 | 6 | -2 | · | ·
COc1ccc(-c2cc3nc[nH]c(=O)c3s2)cc1 | 12 | -6 | i | 41* | 6 | -9 | -6 | 15*
COCCN(C(=O)COC(=O)CCCc1c[nH]c2ccccc12)c1c(N)n(Cc2ccccc2)c(=O)[nH]c1=O | -15 | 4 | i | 0 | -3 | -7 | · | ·
COC(=O)c1cc2ccccc2c([N+](=O)[O-])c1O | 15 | -2 | i | 0 | 0 | -3 | · | ·
O=C1c2cccc3cccc(c23)C(=O)N1c1ccccc1Cl | -5 | -4 | i | 46* | -1 | -6 | 26* | 22*
CCn1c(SCc2ccccc2)nnc1C1CCN(S(=O)(=O)c2ccc(OC)cc2)CC1 | 4 | 2 | i | 1 | 6 | -1 | · | ·
OCCCc1nc2n(n1)C(c1ccccc1)C=C(c1ccc(F)cc1)N2 (stereo not drawn) | 5 | -8 | · | 23* | -22 | -4 | 38* | 74*
CCOc1cc2c(C#N)c(N3CCNCC3)nc(N)c2c(N)n1 | 8 | -5 | i | 69* | -19 | -3 | 67* | 64*
CCOC(=O)c1c(NC(=O)c2ccco2)n(C2CCCCC2)c2nc3ccccc3nc12 | 7 | 7 | · | 21* | -69 | 5 | -19 | -28
Cc1ccc(Cl)c2sc(NC(=O)C3=COCCO3)nc12 | 8 | -12 | i | 0 | -4 | -10 | · | ·
O=C(COC(=O)c1cccnc1Cl)NCC1CCCO1 (stereo not drawn) | 2 | -4 | i | 0 | 0 | 3 | · | ·
CC(C)Cn1c(N)c(C(=O)NCCN2CCOCC2)c2nc3ccccc3nc21 | 9 | -12 | · | 57* | -2 | 0 | -93 | -108
Cc1sc(NC(=O)c2ccco2)nc1-c1ccccc1 | -12 | -3 | i | 1 | 2 | -8 | · | ·
CCCCN(C)Cc1c(O)ccc2c(-c3ccccc3)cc(=O)oc12 | 18 | 2 | · | 17* | -6 | 5 | 17* | 23*
CCN(CC)c1ccc2c(C)cc(=O)oc2c1 | 8 | -4 | i | 27* | 1 | 3 | 17* | 26*
CCOC(=O)Nc1ccc2c(COC(=O)CNS(=O)(=O)c3ccc(NC(C)=O)cc3)cc(=O)oc2c1 | 15 | 1 | i | 98* | 4 | 8 | 127* | 106*
COc1cccc(CC2CC(=O)N(CCc3ccc4c(c3)OCO4)C2=O)c1 (stereo not drawn) | -5 | 0 | i | 0 | 4 | -8 | · | ·
CN(C)c1ccccc1-c1cc(NC=O)c2ncc(-c3cccc(C(F)(F)F)c3)n2c1 | -32 | -8 | i | 107* | -53 | 34* | 178* | 144*
CCc1ccc2oc(=O)cc(CN3CCN(Cc4ccccc4)CC3)c2c1 | 10 | -8 | i | 1 | -1 | -7 | · | ·
N#Cc1ccccc1NC(=O)COC(=O)c1cccs1 | -1 | -9 | i | 0 | 2 | 0 | · | ·
COc1ccc(-c2c(C)oc3c(CN4CCOCC4)c(O)ccc3c2=O)cc1 | -1 | 2 | · | 67* | 4 | -3 | 24* | 32*
Cc1ccc(OCC(=O)O/N=C(\N)c2cccnc2)cc1 | -4 | 6 | i | 0 | 3 | 2 | · | ·
COc1cc2cc(CN(CCCN3CCOCC3)Cc3nnnn3Cc3ccccc3)c(=O)[nH]c2cc1OC | -8 | 1 | · | 15* | 2 | -11 | -12 | -8
Cc1ccc2nc(NCCO)nc(-c3ccccc3)c2c1 | 13 | 10 | · | 19* | -11 | 12 | 0 | -4
Cc1cc(=O)oc2cc(OC(C)C(=O)N3CCOCC3)ccc12 (stereo not drawn) | 12 | 0 | i | -1 | -4 | -2 | · | ·
SMILES | SKN-1 block | Tn7 DDE FP | Neddyl block | proKLK7 act | MT1-MMP act inh | DDE Tn6 FP inh | KLK7 act conf | EDANS-DABCYL int | others
CC[C@@H]1C(c2ccccc2)=NN(c2ccc(Br)cc2)[C@H]1C(=O)N1CCOC1=O | 10 | -6 | · | 28* | 0 | 3 | 2 | 1
O=C(COC(=O)c1cc(Cl)ccc1O)NNC(=O)c1ccc([N+](=O)[O-])cc1 | 9 | 0 | i | 99* | 0 | 6 | 160* | 155*
COc1ccc(OC)c(/C=C/C(=O)OCC(=O)N2C(C)CCCC2C)c1 (stereo not drawn) | -5 | 11 | · | 13* | -1 | 5 | 13* | 15*
CS(=O)(=O)N(CC(=O)N/N=C/c1cc2c(cc1Br)OCO2)c1ccccc1Br | 0 | -5 | i | 0 | -7 | -8 | · | ·
CC[C@@]12C(=O)N(c3cccc(Br)c3)C(=O)N1[C@H](c1ccc(Cl)cc1)[C@@H]1C(=O)N(C3CCCCC3)C(=O)[C@@H]12 | 0 | -6 | i | 0 | 2 | 4 | · | ·
Cc1sc(-c2ccccn2)nc1OC(=O)c1ccc(Cl)c(Cl)c1 | 5 | -6 | i | 0 | 3 | 1 | · | ·
COc1cc(/C=N/NC(=O)c2c(C)nc3ccc(Cl)cn23)cc(OC)c1OC | 13 | -1 | i | 36* | 1 | 2 | 19* | 14* | K7 EDANS ctr=i
CCCOC(=O)CCc1n[nH]c(=O)[nH]c1=O | 15 | 3 | i | 0 | -1 | -1 | · | ·

High-throughput results as filed in PubChem BioAssay.
